Measured values reported in ChEMBL document CHEMBL1165896, “Design, synthesis and evaluation of mutual prodrug of 4-biphenylacetic acid and quercetin tetramethyl ether (BPA-QTME) as gastrosparing NSAID” (Eur J Med Chem, 2010).
In brackets after ≈: the same amount, converted by molar mass.

Experiments:
[1] = Partition coefficient log P by shake flask method; type: physicochemical; conditions: octanol/water
How it was run: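 Shake flask in n-octanol/phosphate buffer pH 7.4. Compound-saturated octanol shaken with an equal volume of buffer for 24 h at 25 °C, then left 30 min to separate. Both phases quantified by UV against calibration plots.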

[2] = Aqueous solubility at pH. 4; type: physicochemical
[3] = Chemical stability assessed as half life of hydrolysis at pH 2; type: physicochemical; conditions: buffer
How it was run: (§1)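 Compound dissolved in preheated HCl buffer pH 2 or isotonic phosphate buffer pH 7.4 and held at 37 °C. Pseudo-first-order rate constants taken from semilog plots of concentration versus time.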

[4] = Chemical stability assessed as half life of hydrolysis at pH 7.4; type: physicochemical; conditions: buffer; how it was run: as §1
[5] = Stability in presence of 80% human plasma assessed as half life; type: ADME, cell-free
How it was run: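 Citrated human plasma diluted 4:1 with isotonic phosphate buffer pH 7.4 (80% plasma), preheated, shaken at 37 °C. Compound added from a 1 mg/ml stock; samples at intervals diluted and read at 253 nm for released BPA. Rate constant and t½ taken from the linear part of the log BPA concentration versus time plot.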

[6] = Antioxidant activity in stomach assessed as superoxide dismutase activity measured per mg of protein (RVb = 325.40 +/- 69 U); type: functional
[7] = Antioxidant activity in stomach assessed as catalase activity measured per mg of protein (RVb = 28.38 +/- 2.85 U); type: functional
[8] = Antioxidant activity in stomach assessed as lipid peroxidation measured per mg of protein (RVb = 4.61 +/- 1.28 nmole); type: functional, tissue-based
[9] = Antioxidant activity in stomach assessed as myeloperoxidase activity relative to control; type: functional
How it was run: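 Stomach homogenate from ulcer-study rats (0.01 M phosphate buffer), spun 10,000 rpm, 10 min, 10 °C. Supernatant mixed with o-phenylenediamine (660 µg/ml) and started with 300 mM H2O2; A492 read every 30 s for 5 min. ΔOD/min expressed as % of control activity.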

Mus musculus = assay: Analgesic activity in mouse assessed as inhibition of acetic acid-induced writhing at 10 mg/kg, po relative to control; type: functional
How it was run: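 Male LACCA mice (25–35 g), fasted overnight, dosed orally in 0.5% CMC (0.1 ml/10 g) 1 h before 1% acetic acid, 10 ml/kg i.p. Writhes counted over 20 min starting 3 min post-challenge. % inhibition = (1 − Nt/Nc) × 100 versus vehicle controls. Mean ± SE of five experiments.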

Rattus norvegicus [10] = assay: Toxicity in Sprague-Dawley rat assessed as ulcer index at dose molar equivalent to 54 mg/kg, po; type: organism-based; design: dose 54 mg/kg, route oral; conditions: in vivo
How it was run: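 Overnight-fasted Sprague-Dawley rats given oral doses equimolar to BPA 54 mg/kg; vehicle controls. Killed 4 h after dosing; stomachs opened along greater curvature, saline-washed and scored: 0 none, 1 punctiform <1 mm, 3 filiform <5 mm, 4 punctiform >1 mm or filiform >5 mm. Mean ± SE of five experiments.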

Rattus norvegicus [11] = assay: Antiinflammatory activity in Sprague-Dawley rat assessed as reduction in carrageenan-induced paw edema at dose molar equivalent to 15 mg/kg, po after 4 hrs (RVb = 78.4+/- 2.53%); design: scale not given: the % may be the effect or the level left
Rattus norvegicus [12] = assay: Antiinflammatory activity in Sprague-Dawley rat assessed as reduction in carrageenan-induced paw edema at dose molar equivalent to 15 mg/kg, po after 5 hrs (RVb = 65.2+/- 1.96%); design: scale not given: the % may be the effect or the level left
Rattus norvegicus [13] = assay: Antiinflammatory activity in Sprague-Dawley rat assessed as reduction in carrageenan-induced paw edema at dose molar equivalent to 15 mg/kg, po after 2 hrs (RVb = 68.8 +/- 2.06%); design: scale not given: the % may be the effect or the level left
Rattus norvegicus [14] = assay: Antiinflammatory activity in Sprague-Dawley rat assessed as reduction in carrageenan-induced paw edema at dose molar equivalent to 15 mg/kg, po after 3 hrs (RVb = 81.1+/- 2.43 %); design: scale not given: the % may be the effect or the level left

logP [1]	solubility [2]	half-life [3]	half-life [4]	half-life [5]	SMILES	Activity [6]	Activity [7]	Activity [8]	Activity [9]	inhibition in vivo at 10 mg/kg (Mus musculus)	UI (Rattus norvegicus [10])	Activity (Rattus norvegicus [11])	Activity (Rattus norvegicus [12])	Activity (Rattus norvegicus [13])	Activity (Rattus norvegicus [14])
3.95	14.5 µg/mL (≈ 26.2 µM)	> 4.17 days	> 2280 min	19.8 min	COc1cc(OC)c2c(=O)c(OC(=O)Cc3ccc(-c4ccccc4)cc3)c(-c3ccc(OC)c(OC)c3)oc2c1	223 U/mg protein	22.4 U/mg protein	6.42 nM	118.93%	62.4%	0.45	31.6%	33.1%	34.2%	37.5%
					O=C(O)Cc1ccc(-c2ccccc2)cc1 [FELBINAC]	26.2 U/mg protein	3.52 U/mg protein	22.6 nM	238.47%	68.6%	6.2	25.2%	29.1%	26.9%	26.5%
